Results as given in ChEMBL document CHEMBL1139875, “Discovery of 4-aminobutyric acid derivatives possessing anticonvulsant and antinociceptive activities: a hybrid pharmacophore approach” (2007).
Active and inactive are the calls of the source. No cut-off for these calls is given here.

Test system: Mus musculus
Assay: Anticonvulsant activity in Swiss Albino mouse at 300 mg/kg, ip after 0.5 hr by scPTZ test
Format: functional, organism-based
Design: dose 300 mg/kg
Settings: not given
In short: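 Mice (Swiss, 20-25 g) given i.p. doses of 30, 100 and 300 mg/kg under ADD program protocols, three per group, examined at 0.5 and 4 h in MES, scPTZ, scSTY or scPIC seizure tests. Value is the minimum dose protecting half or more of the mice.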

Row | Compound | Activity
1 | O=C(O)CCCNC(=O)N/N=C/c1ccccc1O | inactive
2 | CN(C)c1ccc(/C=N/NC(=O)NCCCC(=O)O)cc1 | inactive

Test system: Mus musculus
Assay: Analgesic activity in Swiss Albino mouse assessed as inhibition of acetic acid-induced writhing responses at 100 mg/kg, ip
Format: functional
Settings: route intraperitoneal
In short: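 Mice in groups of six dosed i.p. at 100 mg/kg, controls receiving 30% v/v PEG 400 in water. Writhing induced by i.p. 0.1 mL of 3% v/v acetic acid 1 h after drug. Writhes (abdominal stretch with at least one hind limb extended) counted over 30 min; % inhibition calculated. Mean ± SEM, Student's t test.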

Row | Compound | inhibition in vivo at 100 mg/kg [%]
3 | O=C(O)CCCNC(=O)N/N=C/c1ccccc1O | 89
4 | CN(C)c1ccc(/C=N/NC(=O)NCCCC(=O)O)cc1 | 93

Test system: Rattus norvegicus
Assay: Effect on spontaneous pain in Sprague-Dawley rat CCI model assessed as duration of paw withdrawal at 100 mg/kg, ip after 0.5 hr
Format: functional
Settings: route intraperitoneal
In short: (§1)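 CCI rats (n = 4) dosed 100 mg/kg i.p. (vehicle 30% v/v PEG 400 in water). After 10 min acclimatization in a cage 5 cm above ground, cumulative time the ipsilateral paw was held off the floor over 5 min recorded, excluding locomotion lifts. Mean ± SEM; ANOVA/Bonferroni versus predrug.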

Row | Compound | Activity [s]
5 | O=C(O)CCCNC(=O)N/N=C/c1ccccc1O | 10.5
6 | CN(C)c1ccc(/C=N/NC(=O)NCCCC(=O)O)cc1 | 47.2

Test system: Rattus norvegicus
Assay: Effect on spontaneous pain in Sprague-Dawley rat CCI model assessed as duration of paw withdrawal at 100 mg/kg, ip after 1 hr
Format: functional
Settings: route intraperitoneal
In short: as §1

Row | Compound | Activity [s]
7 | O=C(O)CCCNC(=O)N/N=C/c1ccccc1O | 19.3
8 | CN(C)c1ccc(/C=N/NC(=O)NCCCC(=O)O)cc1 | 48.8

Test system: Rattus norvegicus
Assay: Effect on spontaneous pain in Sprague-Dawley rat CCI model assessed as duration of paw withdrawal at 100 mg/kg, ip after 1.5 hrs
Format: functional
Settings: route intraperitoneal
In short: (§2)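 Unilateral CCI of sciatic nerve (Bennett and Xie) in Sprague-Dawley rats under i.p. pentobarbital sodium (65 mg/kg). Spontaneous pain is scored over 5 min after 10 min acclimatization, as cumulative time the ipsilateral paw is held off the floor. Paw lifts from locomotion or repositioning are excluded. Drug is given at 100 mg/kg i.p. with 30% v/v PEG 400 vehicle. Mean ± SEM, n = 4, compared with predrug by ANOVA/Bonferroni.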

Row | Compound | Activity [s]
9 | O=C(O)CCCNC(=O)N/N=C/c1ccccc1O | 23.7
10 | CN(C)c1ccc(/C=N/NC(=O)NCCCC(=O)O)cc1 | 38.2

Test system: Rattus norvegicus
Assay: Effect on spontaneous pain in Sprague-Dawley rat CCI model assessed as duration of paw withdrawal at 100 mg/kg, ip after 2 hrs
Format: functional
Settings: route intraperitoneal
In short: as §2

Row | Compound | Activity [s]
11 | O=C(O)CCCNC(=O)N/N=C/c1ccccc1O | 11.2
12 | CN(C)c1ccc(/C=N/NC(=O)NCCCC(=O)O)cc1 | 11.9

Test system: Rattus norvegicus
Assay: Anti-dynamic allodynia effect in Sprague-Dawley rat SNL model assessed as latency to paw withdrawal 100 mg/kg, ip after 0.5 hr
Format: functional
Settings: route intraperitoneal
In short: (§3)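 Left L5 spinal nerve ligation rats, tested preoperatively and 9 days postoperatively, then given 100 mg/kg i.p. (vehicle 30% v/v PEG 400 in water). After 10 min acclimatization, plantar surface of affected paw stroked mildly with a cotton-bud; paw lift response recorded. n = 4; retested 0.5-2.5 h post-dose.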

Row | Compound | Activity [s]
13 | O=C(O)CCCNC(=O)N/N=C/c1ccccc1O | 11.2
14 | CN(C)c1ccc(/C=N/NC(=O)NCCCC(=O)O)cc1 | 10.7

Test system: Rattus norvegicus
Assay: Anti-dynamic allodynia effect in Sprague-Dawley rat SNL model assessed as latency to paw withdrawal 100 mg/kg, ip after 1 hr
Format: functional
Settings: route intraperitoneal
In short: as §3

Row | Compound | Activity [s]
15 | O=C(O)CCCNC(=O)N/N=C/c1ccccc1O | 14.3
16 | CN(C)c1ccc(/C=N/NC(=O)NCCCC(=O)O)cc1 | 8.8

Test system: Rattus norvegicus
Assay: Anti-dynamic allodynia effect in Sprague-Dawley rat SNL model assessed as latency to paw withdrawal 100 mg/kg, ip after 1.5 hrs
Format: functional
Settings: route intraperitoneal
In short: as §3

Row | Compound | Activity [s]
17 | O=C(O)CCCNC(=O)N/N=C/c1ccccc1O | 11.5
18 | CN(C)c1ccc(/C=N/NC(=O)NCCCC(=O)O)cc1 | 7.3

Test system: Rattus norvegicus
Assay: Anti-cold allodynia effect in Sprague-Dawley rat SNL model assessed as duration of paw withdrawal 100 mg/kg, ip after 1.5 hrs
Format: functional
Settings: route intraperitoneal
In short: (§4)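 Left L5 spinal nerve ligation under pentobarbital (65 mg/kg i.p.). Allodynic rats dosed i.p. 100 mg/kg, vehicle 30% v/v PEG 400 in water. Acetone (100-200 µL) misted onto midplantar affected paw after 10 min acclimatization; paw withdrawal duration, mean of three samples at least 3 min apart; n = 4 rats.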

Row | Compound | Activity [s]
19 | O=C(O)CCCNC(=O)N/N=C/c1ccccc1O | 26

Test system: Rattus norvegicus
Assay: Anti-cold allodynia effect in Sprague-Dawley rat SNL model assessed as duration of paw withdrawal 100 mg/kg, ip after 2 hrs
Format: functional
Settings: route intraperitoneal
In short: as §4

Row | Compound | Activity [s]
20 | O=C(O)CCCNC(=O)N/N=C/c1ccccc1O | 25.4

Test system: Rattus norvegicus
Assay: Effect on spontaneous pain in Sprague-Dawley rat CCI model assessed as duration of paw withdrawal at 100 mg/kg, ip after 2.5 hrs
Format: functional
Settings: route intraperitoneal
In short: as §2

Row | Compound | Activity [s]
21 | O=C(O)CCCNC(=O)N/N=C/c1ccccc1O | 7.3
22 | CN(C)c1ccc(/C=N/NC(=O)NCCCC(=O)O)cc1 | 5.2

Test system: Rattus norvegicus
Assay: Antihyperalgesic effects in Sprague-Dawley rat CCI model assessed as duration of paw withdrawal at 100 mg/kg, ip after 0.5 hr
Format: functional
Settings: route intraperitoneal

Row | Compound | Activity [s]
23 | O=C(O)CCCNC(=O)N/N=C/c1ccccc1O | 7.5
24 | CN(C)c1ccc(/C=N/NC(=O)NCCCC(=O)O)cc1 | 17.4

Test system: Rattus norvegicus
Assay: Antihyperalgesic effects in Sprague-Dawley rat CCI model assessed as duration of paw withdrawal at 100 mg/kg, ip after 1 hr
Format: functional
Settings: route intraperitoneal

Row | Compound | Activity [s]
25 | O=C(O)CCCNC(=O)N/N=C/c1ccccc1O | 7.7
26 | CN(C)c1ccc(/C=N/NC(=O)NCCCC(=O)O)cc1 | 13.1

Test system: Rattus norvegicus
Assay: Antihyperalgesic effects in Sprague-Dawley rat CCI model assessed as duration of paw withdrawal at 100 mg/kg, ip after 1.5 hrs
Format: functional
Settings: route intraperitoneal

Row | Compound | Activity [s]
27 | O=C(O)CCCNC(=O)N/N=C/c1ccccc1O | 4.4
28 | CN(C)c1ccc(/C=N/NC(=O)NCCCC(=O)O)cc1 | 9.7

Test system: Rattus norvegicus
Assay: Antihyperalgesic effects in Sprague-Dawley rat CCI model assessed as duration of paw withdrawal at 100 mg/kg, ip after 2 hrs
Format: functional
Settings: route intraperitoneal

Row | Compound | Activity [s]
29 | O=C(O)CCCNC(=O)N/N=C/c1ccccc1O | 4.1
30 | CN(C)c1ccc(/C=N/NC(=O)NCCCC(=O)O)cc1 | 5.8

Test system: Rattus norvegicus
Assay: Antihyperalgesic effects in Sprague-Dawley rat CCI model assessed as duration of paw withdrawal at 100 mg/kg, ip after 2.5 hrs
Format: functional
Settings: route intraperitoneal

Row | Compound | Activity [s]
31 | O=C(O)CCCNC(=O)N/N=C/c1ccccc1O | 7.3
32 | CN(C)c1ccc(/C=N/NC(=O)NCCCC(=O)O)cc1 | 4.8

Test system: Rattus norvegicus
Assay: Antihyperalgesic effects in Sprague-Dawley rat SNL model assessed as duration of paw withdrawal at 100 mg/kg, ip after 0.5 hr, ip
Format: functional
Settings: route intraperitoneal
In short: (§5)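 L5 SNL rats (n = 4), dosed 100 mg/kg i.p. (vehicle 30% v/v PEG 400 in water). Pin-prick to midplantar ipsilateral left hindpaw; withdrawal duration, mean of three responses; ≥2 s defined abnormal. Mean ± SEM; one-way ANOVA with Bonferroni versus predrug.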

Row | Compound | Activity [s]
33 | O=C(O)CCCNC(=O)N/N=C/c1ccccc1O | 17.6
34 | CN(C)c1ccc(/C=N/NC(=O)NCCCC(=O)O)cc1 | 4.7

Test system: Rattus norvegicus
Assay: Antihyperalgesic effects in Sprague-Dawley rat SNL model assessed as duration of paw withdrawal at 100 mg/kg, ip after 1 hr, ip
Format: functional
Settings: route intraperitoneal
In short: as §5

Row | Compound | Activity [s]
35 | O=C(O)CCCNC(=O)N/N=C/c1ccccc1O | 17.3
36 | CN(C)c1ccc(/C=N/NC(=O)NCCCC(=O)O)cc1 | 5.8

Test system: Rattus norvegicus
Assay: Antihyperalgesic effects in Sprague-Dawley rat SNL model assessed as duration of paw withdrawal at 100 mg/kg, ip after 1.5 hrs, ip
Format: functional
Settings: route intraperitoneal
In short: as §5

Row | Compound | Activity [s]
37 | O=C(O)CCCNC(=O)N/N=C/c1ccccc1O | 10.6
38 | CN(C)c1ccc(/C=N/NC(=O)NCCCC(=O)O)cc1 | 5.5

Test system: Rattus norvegicus
Assay: Antihyperalgesic effects in Sprague-Dawley rat SNL model assessed as duration of paw withdrawal at 100 mg/kg, ip after 2.5 hrs, ip
Format: functional
Settings: route intraperitoneal
In short: as §5

Row | Compound | Activity [s]
39 | O=C(O)CCCNC(=O)N/N=C/c1ccccc1O | 17.3
40 | CN(C)c1ccc(/C=N/NC(=O)NCCCC(=O)O)cc1 | 5.8

Species on record: Rattus norvegicus
Assay: Anti-dynamic allodynic effect in Sprague-Dawley rat CCI model assessed as latency to paw withdrawal after 0.5 hr
Format: functional
Settings: not given
In short: (§6)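 Rats with sciatic nerve chronic constriction injury (pentobarbital 65 mg/kg i.p. anaesthesia), baseline and day 9 testing, then drug per randomization table. After 10 min acclimatization, affected plantar surface stroked mildly with a cotton-bud; paw lift recorded. n = 4; retested 0.5-2.5 h post-dose.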

Row | Compound | Activity [s]
41 | O=C(O)CCCNC(=O)N/N=C/c1ccccc1O | 13.6
42 | CN(C)c1ccc(/C=N/NC(=O)NCCCC(=O)O)cc1 | 10.9

Species on record: Rattus norvegicus
Assay: Anti-dynamic allodynic effect in Sprague-Dawley rat CCI model assessed as latency to paw withdrawal after 1 hr
Format: functional
Settings: not given
In short: as §6

Row | Compound | Activity [s]
43 | O=C(O)CCCNC(=O)N/N=C/c1ccccc1O | 13.5
44 | CN(C)c1ccc(/C=N/NC(=O)NCCCC(=O)O)cc1 | 10.9

Species on record: Rattus norvegicus
Assay: Anti-dynamic allodynic effect in Sprague-Dawley rat CCI model assessed as latency to paw withdrawal after 1.5 hr
Format: functional
Settings: not given
In short: as §6

Row | Compound | Activity [s]
45 | O=C(O)CCCNC(=O)N/N=C/c1ccccc1O | 11.1
46 | CN(C)c1ccc(/C=N/NC(=O)NCCCC(=O)O)cc1 | 10.3

Species on record: Rattus norvegicus
Assay: Anti-dynamic allodynic effect in Sprague-Dawley rat CCI model assessed as latency to paw withdrawal after 2 hr
Format: functional
Settings: not given
In short: as §6

Row | Compound | Activity [s]
47 | O=C(O)CCCNC(=O)N/N=C/c1ccccc1O | 14.6
48 | CN(C)c1ccc(/C=N/NC(=O)NCCCC(=O)O)cc1 | 8.2

Species on record: Rattus norvegicus
Assay: Anti-dynamic allodynic effect in Sprague-Dawley rat CCI model assessed as latency to paw withdrawal after 2.5 hr
Format: functional
Settings: not given
In short: as §6

Row | Compound | Activity [s]
49 | O=C(O)CCCNC(=O)N/N=C/c1ccccc1O | 13.1
50 | CN(C)c1ccc(/C=N/NC(=O)NCCCC(=O)O)cc1 | 8.4

Test system: Rattus norvegicus
Assay: Anti-cold allodynia effect in Sprague-Dawley rat CCI model assessed as duration of paw withdrawal at 100 mg/kg, ip after 0.5 hr
Format: functional
Settings: route intraperitoneal
In short: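 CCI by sciatic nerve ligation under pentobarbital (65 mg/kg i.p.). Rats tested at baseline and 9 days post-surgery; those with allodynia dosed i.p. 100 mg/kg, vehicle 30% v/v PEG 400 in water. Acetone (100-200 µL) misted on midplantar affected paw; withdrawal duration recorded, three samples averaged, at least 3 min apart; n = 4.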

Row | Compound | Activity [s]
51 | O=C(O)CCCNC(=O)N/N=C/c1ccccc1O | 31.3
52 | CN(C)c1ccc(/C=N/NC(=O)NCCCC(=O)O)cc1 | 28.1
